Source: ChEMBL document CHEMBL1137943, “Synthesis and antibacterial activity of O-substituted nocathiacin I derivatives” (Bioorg Med Chem Lett, 2004)
≈ marks a conversion by molar mass, not a printed value.

Assays:
Streptococcus pneumoniae = assay: Minimum concentration required to inhibit visible growth of penicillin-resistant Streptococcus pneumoniae A28272; format: functional
Outline: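 Serial microbroth dilution in 50% Mueller–Hinton/50% Todd–Hewitt medium; final inoculum about 5 × 10^5 CFU/well; incubated at 35 °C for 18 h in ambient air. MIC is the lowest drug concentration preventing visible growth.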

Staphylococcus aureus = assay: Minimum concentration required to inhibit visible growth of methicillin-sensitive Staphylococcus aureus A15090; format: functional
Outline: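 Serial microbroth dilution in Mueller–Hinton medium; final inoculum about 5 × 10^5 CFU/well; incubated at 35 °C for 18 h in ambient air. MIC is the lowest drug concentration preventing visible bacterial growth.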

Enterococcus faecalis = assay: Minimum concentration required to inhibit visible growth of Enterococcus faecalis A20688
[1] = Equilibrium water solubility was determined with amorphous powders at pH 4; format: ADME
Mus musculus [2] = assay: Dose (iv) required against Staphylococcus aureus infected mice; format: functional; conditions: read-out: PD50
[3] = Equilibrium water solubility was determined with amorphous powders at pH 3; format: ADME
[4] = Equilibrium water solubility was determined with amorphous powders at pH 8.4; format: ADME
[5] = Equilibrium water solubility was determined with amorphous powders at pH 3.5; format: ADME
Mus musculus [6] = assay: Dose (sc) required against Staphylococcus aureus infected mice; format: functional; conditions: read-out: PD50
Outline: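 Adult female ICR mice infected ip with 5–6 × 10^6 CFU of S. aureus A15090 in 7% hog gastric mucin. Drug in 10% DMSO/5% Tween 80/85% water given sc twice, at 1 and 4 h post-infection. Survival followed for 8 days; 10 mice per group, at least three doses. PD50 (mg/kg) by Spearman–Karber estimator.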

[7] = Equilibrium water solubility was determined with amorphous powders at pH 8.5; format: ADME
[8] = Equilibrium water solubility was determined with amorphous powders at pH 8.2; format: ADME
[9] = Equilibrium water solubility was determined with amorphous powders at pH 6.9; format: ADME
[10] = Equilibrium water solubility was determined with amorphous powders at pH 7.1; format: ADME

Row | SMILES | MIC (Streptococcus pneumoniae) | MIC (Staphylococcus aureus) | MIC (Enterococcus faecalis) | ED50 (Mus musculus [2]) | further results
1 | C=C(NC(=O)c1csc(-c2nc3c(cc2O)-c2nc(cs2)C(=O)NC(C(C)O)C(=O)N/C(=C(\C)OC)c2nc(cs2)C(=O)NC2c4nc(cs4)C(=O)NC(COC(=O)c4c5c6c(cccc6n4OC(=O)NCCCC)COC(=O)C(OC4CC(C)(O)C(N(C)C)C(C)O4)C2OC5)c2nc-3cs2)n1)C(N)=O (stereo not drawn) | 7 ng/mL (≈ 0.00456 µM) | 0.001 µg/mL (≈ 0.000651 µM) | 0.03 µg/mL (≈ 0.0195 µM) |  | 
2 | C=C(NC(=O)c1csc(-c2nc3c(cc2OP(=O)(O)OCCCl)-c2nc(cs2)C(=O)NC(C(C)O)C(=O)N/C(=C(\C)OC)c2nc(cs2)C(=O)NC2c4nc(cs4)C(=O)NC(COC(=O)c4c5c6c(cccc6n4OP(=O)(O)OCCCl)COC(=O)C(OC4CC(C)(O)C(N(C)C)C(C)O4)C2OC5)c2nc-3cs2)n1)C(N)=O (stereo not drawn) | 500 ng/mL (≈ 0.29 µM) | 4 µg/mL (≈ 2.32 µM) | 4 µg/mL (≈ 2.32 µM) |  | 
3 | C=C(NC(=O)c1csc(-c2nc3c(cc2O)-c2nc(cs2)C(=O)N[C@@H]([C@@H](C)O)C(=O)N/C(=C(\C)OC)c2nc(cs2)C(=O)N[C@@H]2c4nc(cs4)C(=O)N[C@@H](COC(=O)c4c5c6c(cccc6n4O)COC(=O)[C@@H](O[C@H]4C[C@](C)(O)[C@H](N(C)C)[C@H](C)O4)[C@H]2OC5)c2nc-3cs2)n1)C(N)=O [MJ347-81F4 A] | 2 ng/mL (≈ 0.00139 µM) | 0.007 µg/mL (≈ 0.00487 µM) | 0.03 µg/mL (≈ 0.0209 µM) | 0.2 mg/kg | solubility thermodynamic [1]: 340 µg/mL (≈ 237 µM)
4 | C=C(NC(=O)c1csc(-c2nc3c(cc2O)-c2nc(cs2)C(=O)NC(C(C)O)C(=O)N/C(=C(\C)OC)c2nc(cs2)C(=O)NC2c4nc(cs4)C(=O)NC(COC(=O)c4c5c6c(cccc6n4OC(=O)NCCCN4CCN(C)CC4)COC(=O)C(OC4CC(C)(O)C(N(C)C)C(C)O4)C2OC5)c2nc-3cs2)n1)C(N)=O (stereo not drawn) | 0.5 ng/mL (≈ 0.000308 µM) | 0.003 µg/mL (≈ 0.00185 µM) | 0.003 µg/mL (≈ 0.00185 µM) |  | solubility thermodynamic [3]: > 2300 µg/mL
5 | C=C(NC(=O)c1csc(-c2nc3c(cc2O)-c2nc(cs2)C(=O)NC(C(C)O)C(=O)N/C(=C(\C)OC)c2nc(cs2)C(=O)NC2c4nc(cs4)C(=O)NC(COC(=O)c4c5c6c(cccc6n4OC(=O)NC)COC(=O)C(OC4CC(C)(O)C(N(C)C)C(C)O4)C2OC5)c2nc-3cs2)n1)C(N)=O (stereo not drawn) | 1 ng/mL (≈ 0.000669 µM) | 0.125 µg/mL (≈ 0.0836 µM) | 0.06 µg/mL (≈ 0.0401 µM) |  | 
6 | C=C(NC(=O)c1csc(-c2nc3c(cc2OP([O-])OC)-c2nc(cs2)C(=O)NC(C(C)O)C(=O)N/C(=C(\C)OC)c2nc(cs2)C(=O)NC2c4nc(cs4)C(=O)NC(COC(=O)c4c5c6c(cccc6n4O)COC(=O)C(OC4CC(C)(O)C(N(C)C)C(C)O4)C2OC5)c2nc-3cs2)n1)C(N)=O.[Na+] (stereo not drawn) | 60 ng/mL | 0.125 µg/mL | 0.25 µg/mL | 0.26 mg/kg | solubility thermodynamic [4]: > 2200 µg/mL
7 | C=C(NC(=O)c1csc(-c2nc3c(cc2O)-c2nc(cs2)C(=O)NC(C(C)O)C(=O)N/C(=C(\C)OC)c2nc(cs2)C(=O)NC2c4nc(cs4)C(=O)NC(COC(=O)c4c5c6c(cccc6n4OC(=O)NCCOCCOCCOCCOCCOCCO)COC(=O)C(OC4CC(C)(O)C(N(C)C)C(C)O4)C2OC5)c2nc-3cs2)n1)C(N)=O (stereo not drawn) | 3 ng/mL (≈ 0.00172 µM) | 0.06 µg/mL (≈ 0.0344 µM) | 0.06 µg/mL (≈ 0.0344 µM) |  | solubility thermodynamic [5]: > 2100 µg/mL; ED50 (Mus musculus [6]): 0.78 mg/kg
8 | C=C(NC(=O)c1csc(-c2nc3c(cc2OP([O-])OC)-c2nc(cs2)C(=O)NC(C(C)O)C(=O)N/C(=C(\C)OC)c2nc(cs2)C(=O)NC2c4nc(cs4)C(=O)NC(COC(=O)c4c5c6c(cccc6n4OP([O-])OC)COC(=O)C(OC4CC(C)(O)C(N(C)C)C(C)O4)C2OC5)c2nc-3cs2)n1)C(N)=O.[Na+].[Na+] (stereo not drawn) | 3 ng/mL | 0.25 µg/mL | 0.25 µg/mL | 5.9 mg/kg | solubility thermodynamic [7]: > 10000 µg/mL
9 | C=C(NC(=O)c1csc(-c2nc3c(cc2O)-c2nc(cs2)C(=O)NC(C(C)O)C(=O)N/C(=C(\C)OC)c2nc(cs2)C(=O)NC2c4nc(cs4)C(=O)NC(COC(=O)c4c5c6c(cccc6n4OC(=O)NCCOCCOCCOCCOC)COC(=O)C(OC4CC(C)(O)C(N(C)C)C(C)O4)C2OC5)c2nc-3cs2)n1)C(N)=O (stereo not drawn) | 15 ng/mL (≈ 0.00898 µM) | 0.125 µg/mL (≈ 0.0748 µM) | 0.125 µg/mL (≈ 0.0748 µM) |  | 
10 | C=C(NC(=O)c1csc(-c2nc3c(cc2O)-c2nc(cs2)C(=O)NC(C(C)O)C(=O)N/C(=C(\C)OC)c2nc(cs2)C(=O)NC2c4nc(cs4)C(=O)NC(COC(=O)c4c5c6c(cccc6n4OP([O-])OC)COC(=O)C(OC4CC(C)(O)C(N(C)C)C(C)O4)C2OC5)c2nc-3cs2)n1)C(N)=O.[Na+] (stereo not drawn) | 7 ng/mL | 0.125 µg/mL | 0.25 µg/mL | 1.6 mg/kg | solubility thermodynamic [8]: 5600 µg/mL
11 | C=C(NC(=O)c1csc(-c2nc3c(cc2O)-c2nc(cs2)C(=O)NC(C(C)O)C(=O)N/C(=C(\C)OC)c2nc(cs2)C(=O)NC2c4nc(cs4)C(=O)NC(COC(=O)c4c5c6c(cccc6n4OP(=O)(O)OCCCl)COC(=O)C(OC4CC(C)(O)C(N(C)C)C(C)O4)C2OC5)c2nc-3cs2)n1)C(N)=O (stereo not drawn) | 30 ng/mL (≈ 0.019 µM) | 0.25 µg/mL (≈ 0.158 µM) | 0.5 µg/mL (≈ 0.316 µM) |  | solubility thermodynamic [9]: 530 µg/mL (≈ 335 µM); ED50 (Mus musculus [6]): > 10 mg/kg
12 | C=C(NC(=O)c1csc(-c2nc3c(cc2O)-c2nc(cs2)C(=O)NC(C(C)O)C(=O)N/C(=C(\C)OC)c2nc(cs2)C(=O)NC2c4nc(cs4)C(=O)NC(COC(=O)c4c5c6c(cccc6n4OC(=O)N(C)CCO)COC(=O)C(OC4CC(C)(O)C(N(C)C)C(C)O4)C2OC5)c2nc-3cs2)n1)C(N)=O (stereo not drawn) | 0.5 ng/mL (≈ 0.000325 µM) | 0.03 µg/mL (≈ 0.0195 µM) | 0.03 µg/mL (≈ 0.0195 µM) |  | solubility thermodynamic [10]: 3 µg/mL (≈ 1.95 µM)
13 | C=C(NC(=O)c1csc(-c2nc3c(cc2OP(=O)(O)OCCCl)-c2nc(cs2)C(=O)NC(C(C)O)C(=O)N/C(=C(\C)OC)c2nc(cs2)C(=O)NC2c4nc(cs4)C(=O)NC(COC(=O)c4c5c6c(cccc6n4O)COC(=O)C(OC4CC(C)(O)C(N(C)C)C(C)O4)C2OC5)c2nc-3cs2)n1)C(N)=O (stereo not drawn) | 30 ng/mL (≈ 0.019 µM) | 1 µg/mL (≈ 0.633 µM) | 1 µg/mL (≈ 0.633 µM) |  | 
